Experimental data published in ChEMBL document CHEMBL4312005, “Optimization of pyrrolizine-based Schiff bases with 4-thiazolidinone motif: Design, synthesis and investigation of cytotoxicity and anti-inflammatory potency” (Eur J Med Chem, 2020).

Key:
[1] = molecular target: T1, Rhodopsin kinase GRK1 (Homo sapiens) (UniProt Q15835); assay: Inhibition of GRK1 (unknown origin) assessed as enzyme activity incubated for 15 mins by [gamma-33]ATP based scintillation counting method relative to control; parameters: scale not given: the % may be the effect or the level left
T1 sequence (whole entry): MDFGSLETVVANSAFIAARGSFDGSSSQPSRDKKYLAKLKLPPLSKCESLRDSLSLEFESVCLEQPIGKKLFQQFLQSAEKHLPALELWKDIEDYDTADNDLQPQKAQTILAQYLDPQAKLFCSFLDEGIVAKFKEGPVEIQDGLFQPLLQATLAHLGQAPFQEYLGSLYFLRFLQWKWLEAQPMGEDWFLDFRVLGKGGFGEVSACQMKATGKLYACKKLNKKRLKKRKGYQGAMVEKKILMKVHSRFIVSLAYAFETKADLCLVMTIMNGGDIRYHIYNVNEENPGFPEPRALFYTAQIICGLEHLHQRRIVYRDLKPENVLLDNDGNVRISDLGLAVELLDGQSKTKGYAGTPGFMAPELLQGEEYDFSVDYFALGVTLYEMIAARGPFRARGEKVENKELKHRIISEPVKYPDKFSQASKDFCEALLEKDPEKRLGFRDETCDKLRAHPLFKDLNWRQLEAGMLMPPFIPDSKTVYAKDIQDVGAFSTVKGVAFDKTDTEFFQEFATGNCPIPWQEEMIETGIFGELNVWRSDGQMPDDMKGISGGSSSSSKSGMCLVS

[2] = molecular target: T2, Serine/threonine-protein kinase Sgk1 (Homo sapiens) (UniProt O00141); assay: Inhibition of recombinant human N-terminal GST-tagged SGK1 (60 to end residues) expressed in baculovirus infected Sf9 insect cells assessed as enzyme activity incubated for 15 mins by [gamma-33]ATP based scintillation counting method relative to control; parameters: scale not given: the % may be the effect or the level left
T2 sequence (whole entry): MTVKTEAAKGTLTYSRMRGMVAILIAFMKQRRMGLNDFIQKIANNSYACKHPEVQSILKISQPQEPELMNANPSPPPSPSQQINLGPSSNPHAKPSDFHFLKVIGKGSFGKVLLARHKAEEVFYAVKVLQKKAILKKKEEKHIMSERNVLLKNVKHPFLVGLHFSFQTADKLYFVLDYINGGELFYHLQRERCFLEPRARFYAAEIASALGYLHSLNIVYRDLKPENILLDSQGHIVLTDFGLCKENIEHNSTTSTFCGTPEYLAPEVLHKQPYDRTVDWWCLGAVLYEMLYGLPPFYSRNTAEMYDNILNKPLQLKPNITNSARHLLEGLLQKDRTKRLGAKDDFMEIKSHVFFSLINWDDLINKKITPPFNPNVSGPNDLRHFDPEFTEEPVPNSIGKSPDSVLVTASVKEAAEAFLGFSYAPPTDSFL

[3] = molecular target: Epidermal growth factor receptor (Homo sapiens) (UniProt P00533); assay: Inhibition of EGFR (unknown origin) assessed as enzyme activity incubated for 15 mins by [gamma-33]ATP based scintillation counting method relative to control; parameters: scale not given: the % may be the effect or the level left
Chain of Epidermal growth factor receptor (Homo sapiens) (P00533 whole entry): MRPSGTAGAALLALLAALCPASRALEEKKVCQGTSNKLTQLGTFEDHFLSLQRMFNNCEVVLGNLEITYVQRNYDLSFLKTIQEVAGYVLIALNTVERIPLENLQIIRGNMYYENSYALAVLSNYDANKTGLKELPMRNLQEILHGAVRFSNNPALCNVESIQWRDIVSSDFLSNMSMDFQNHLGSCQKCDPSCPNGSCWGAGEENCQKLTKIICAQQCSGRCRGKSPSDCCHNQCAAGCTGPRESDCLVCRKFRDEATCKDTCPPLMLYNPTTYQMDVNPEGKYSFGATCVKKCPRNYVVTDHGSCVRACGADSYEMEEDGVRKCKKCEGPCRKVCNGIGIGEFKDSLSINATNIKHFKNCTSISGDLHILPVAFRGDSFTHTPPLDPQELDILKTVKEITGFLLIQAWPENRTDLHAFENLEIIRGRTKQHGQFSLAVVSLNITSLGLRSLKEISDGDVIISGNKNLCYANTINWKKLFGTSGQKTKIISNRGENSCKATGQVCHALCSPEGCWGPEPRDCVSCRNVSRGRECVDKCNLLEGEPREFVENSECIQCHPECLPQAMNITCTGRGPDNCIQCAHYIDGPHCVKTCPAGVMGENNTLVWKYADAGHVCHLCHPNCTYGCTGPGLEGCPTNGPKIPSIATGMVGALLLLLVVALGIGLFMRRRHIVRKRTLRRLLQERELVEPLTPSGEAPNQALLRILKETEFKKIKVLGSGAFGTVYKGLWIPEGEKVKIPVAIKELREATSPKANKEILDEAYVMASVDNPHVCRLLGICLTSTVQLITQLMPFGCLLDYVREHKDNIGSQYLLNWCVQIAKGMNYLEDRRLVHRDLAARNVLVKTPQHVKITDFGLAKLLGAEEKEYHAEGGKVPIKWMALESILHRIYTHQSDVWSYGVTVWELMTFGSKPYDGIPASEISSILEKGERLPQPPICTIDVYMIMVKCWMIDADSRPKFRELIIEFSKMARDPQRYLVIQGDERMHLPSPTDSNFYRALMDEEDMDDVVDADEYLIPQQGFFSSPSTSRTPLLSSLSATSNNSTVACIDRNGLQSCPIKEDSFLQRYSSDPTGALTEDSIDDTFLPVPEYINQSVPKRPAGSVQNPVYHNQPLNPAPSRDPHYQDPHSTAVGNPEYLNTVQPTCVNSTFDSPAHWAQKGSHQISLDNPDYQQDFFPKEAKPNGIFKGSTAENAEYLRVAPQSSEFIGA

[4] = molecular target: Cyclin-dependent kinase 2 (Homo sapiens, UniProt P24941); assay: Inhibition of CDK2 (unknown origin) incubated for 40 mins by ADP-glo assay
[5] = molecular target: T3, Serine/threonine-protein kinase Nek1 (Homo sapiens) (UniProt Q96PY6); assay: Inhibition of recombinant human N-terminal GST-tagged full length NEK1 expressed in baculovirus infected Sf9 insect cells assessed as enzyme activity incubated for 15 mins by [gamma-33]ATP based scintillation counting method relative to control; parameters: scale not given: the % may be the effect or the level left
T3 sequence (whole entry): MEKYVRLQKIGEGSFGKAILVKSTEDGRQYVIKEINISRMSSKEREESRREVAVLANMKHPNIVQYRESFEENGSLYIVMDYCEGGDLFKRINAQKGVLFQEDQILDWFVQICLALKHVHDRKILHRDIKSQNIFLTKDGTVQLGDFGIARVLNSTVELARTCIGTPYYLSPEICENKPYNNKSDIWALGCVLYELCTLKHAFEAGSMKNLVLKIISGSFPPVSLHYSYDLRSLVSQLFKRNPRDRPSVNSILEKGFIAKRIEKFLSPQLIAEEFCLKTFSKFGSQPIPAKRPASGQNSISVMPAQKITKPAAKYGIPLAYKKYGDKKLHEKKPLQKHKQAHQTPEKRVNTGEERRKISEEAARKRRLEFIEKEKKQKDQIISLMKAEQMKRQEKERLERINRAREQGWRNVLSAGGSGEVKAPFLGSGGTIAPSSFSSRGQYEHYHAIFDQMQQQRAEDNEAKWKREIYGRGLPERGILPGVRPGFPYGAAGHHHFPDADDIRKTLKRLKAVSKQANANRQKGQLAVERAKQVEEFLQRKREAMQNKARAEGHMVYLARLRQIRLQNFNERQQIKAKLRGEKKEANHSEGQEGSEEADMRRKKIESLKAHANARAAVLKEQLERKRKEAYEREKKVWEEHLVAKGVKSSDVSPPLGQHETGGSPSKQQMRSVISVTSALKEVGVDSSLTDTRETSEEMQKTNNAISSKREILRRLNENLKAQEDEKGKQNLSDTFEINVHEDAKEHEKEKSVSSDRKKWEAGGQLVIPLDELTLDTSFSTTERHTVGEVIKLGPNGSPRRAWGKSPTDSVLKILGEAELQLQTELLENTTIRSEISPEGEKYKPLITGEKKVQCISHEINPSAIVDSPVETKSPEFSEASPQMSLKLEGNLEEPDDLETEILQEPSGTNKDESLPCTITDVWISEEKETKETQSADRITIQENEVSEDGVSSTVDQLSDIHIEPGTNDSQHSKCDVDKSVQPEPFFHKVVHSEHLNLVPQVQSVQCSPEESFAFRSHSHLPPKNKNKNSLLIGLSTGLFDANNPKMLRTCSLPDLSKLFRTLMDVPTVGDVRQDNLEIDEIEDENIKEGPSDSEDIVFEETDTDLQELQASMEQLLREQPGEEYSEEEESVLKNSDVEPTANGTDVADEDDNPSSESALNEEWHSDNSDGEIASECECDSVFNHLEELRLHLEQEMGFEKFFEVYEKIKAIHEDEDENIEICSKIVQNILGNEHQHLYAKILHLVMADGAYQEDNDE

[6] = test system: MRC5; assay: Cytotoxicity against human MRC5 cells assessed as reduction in cell growth incubated for 72 hrs by MTT assay; format: cell-based; details: MRC5, 72 h
Procedure, shortened: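 MTT assay on MCF-7, A2780, HT29 and normal MRC5 fibroblast lines (ATCC) grown in DMEM with 10% FBS. Cells exposed to compounds for 72 h, then reduced MTT read at 570 nm.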

Compound | Activity [1] [%] | Activity [2] [%] | Activity [3] [%] | IC50 [4] [nM] | Activity [5] [%] | IC50 [6] [nM]
Cc1ccc(NC(=O)c2ccc(CN3CCN(C)CC3)cc2)cc1Nc1nccc(-c2cccnc2)n1 | 2 | 3 | 13 |  |  | 
CCC1SCC(=O)N1c1c(C#N)c2n(c1C(=O)Nc1ccccc1)CCC2 (stereo unspecified) | -9 | 8 | 10 | 630 | 10 | 630
CC/C=N/c1c(C#N)c2n(c1C(=O)Nc1ccccc1)CCC2 | -10 | -14 | -10 | 580 | -1 | 3170
CC(C)C/C=N/c1c(C#N)c2n(c1C(=O)Nc1ccc(Br)cc1)CCC2 | 1 | 7 | 40 | 1270 | -14 | 25800
